According to ChEMBL document CHEMBL3421595, “Design and Synthesis of New α-Naphthoflavones as Cytochrome P450 (CYP) 1B1 Inhibitors To Overcome Docetaxel-Resistance Associated with CYP1B1 Overexpression” (J Med Chem, 2015):
pIC50: −log10 of the molar value.

Key:
Cytochrome P450 1B1 = target: T1, Cytochrome P450 1B1 (Homo sapiens, UniProt Q16678); test: Inhibition of human CYP1B1 assessed as reduction in 7-ethoxyresorufin O-deethylation activity by fluorescence based EROD assay
T1 sequence (Q16678 whole entry): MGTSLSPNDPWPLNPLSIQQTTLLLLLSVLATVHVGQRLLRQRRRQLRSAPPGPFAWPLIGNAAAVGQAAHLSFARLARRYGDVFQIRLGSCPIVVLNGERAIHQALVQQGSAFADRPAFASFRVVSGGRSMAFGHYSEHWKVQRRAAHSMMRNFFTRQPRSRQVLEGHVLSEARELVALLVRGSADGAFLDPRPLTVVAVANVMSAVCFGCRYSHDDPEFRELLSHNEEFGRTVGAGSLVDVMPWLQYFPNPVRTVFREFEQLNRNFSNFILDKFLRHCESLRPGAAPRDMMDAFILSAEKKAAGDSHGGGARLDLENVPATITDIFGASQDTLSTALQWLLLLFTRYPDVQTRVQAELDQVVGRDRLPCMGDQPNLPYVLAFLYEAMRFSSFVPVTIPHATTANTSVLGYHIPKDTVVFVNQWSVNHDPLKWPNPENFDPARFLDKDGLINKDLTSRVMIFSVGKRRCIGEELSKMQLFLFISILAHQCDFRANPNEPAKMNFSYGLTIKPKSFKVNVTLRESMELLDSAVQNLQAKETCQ
In short: (§1)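 Recombinant human CYP1B1, 1A1 and 1A2 in a standard EROD assay. NADPH regeneration system: 1.3 mM NADP+, 3.3 mM G-6-P, 0.5 U/mL G6-PD. Incubation time 35 min for CYP1B1, 15 min for 1A1 and 50 min for 1A2. IC50 by Probit analysis; selectivity taken as the ratio of IC50 values.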

Cytochrome P450 1A1 = target: T2, Cytochrome P450 1A1 (Homo sapiens, UniProt P04798); test: Inhibition of human CYP1A1 assessed as reduction in 7-ethoxyresorufin O-deethylation activity by fluorescence based EROD assay; type: ADME
T2 sequence (P04798 whole entry): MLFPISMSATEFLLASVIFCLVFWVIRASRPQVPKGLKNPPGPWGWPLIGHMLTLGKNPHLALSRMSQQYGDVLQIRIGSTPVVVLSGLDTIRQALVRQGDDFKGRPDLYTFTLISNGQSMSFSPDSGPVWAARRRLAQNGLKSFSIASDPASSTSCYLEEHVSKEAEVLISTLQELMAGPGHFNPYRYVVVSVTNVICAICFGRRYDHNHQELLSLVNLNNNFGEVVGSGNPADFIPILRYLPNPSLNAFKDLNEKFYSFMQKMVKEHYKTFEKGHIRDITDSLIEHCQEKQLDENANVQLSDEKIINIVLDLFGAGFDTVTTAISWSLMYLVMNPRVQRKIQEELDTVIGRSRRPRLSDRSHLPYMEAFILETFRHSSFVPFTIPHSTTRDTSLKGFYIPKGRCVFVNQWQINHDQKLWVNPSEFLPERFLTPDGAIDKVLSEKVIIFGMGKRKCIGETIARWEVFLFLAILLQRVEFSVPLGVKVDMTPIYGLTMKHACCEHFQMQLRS
In short: as §1, with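 “assay. 7-Ethoxyresorufin fixed at 150 nM.” for “assay.”, “1A2. Resorufin fluorescence read at ex 545 / em 590 nm.” for “1A2.”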

Cytochrome P450 1A2 = target: T3, Cytochrome P450 1A2 (Homo sapiens, UniProt P05177); test: Inhibition of human CYP1A2 assessed as reduction in 7-ethoxyresorufin O-deethylation activity by fluorescence based EROD assay; type: ADME; in short: as §1
T3 sequence (P05177 whole entry): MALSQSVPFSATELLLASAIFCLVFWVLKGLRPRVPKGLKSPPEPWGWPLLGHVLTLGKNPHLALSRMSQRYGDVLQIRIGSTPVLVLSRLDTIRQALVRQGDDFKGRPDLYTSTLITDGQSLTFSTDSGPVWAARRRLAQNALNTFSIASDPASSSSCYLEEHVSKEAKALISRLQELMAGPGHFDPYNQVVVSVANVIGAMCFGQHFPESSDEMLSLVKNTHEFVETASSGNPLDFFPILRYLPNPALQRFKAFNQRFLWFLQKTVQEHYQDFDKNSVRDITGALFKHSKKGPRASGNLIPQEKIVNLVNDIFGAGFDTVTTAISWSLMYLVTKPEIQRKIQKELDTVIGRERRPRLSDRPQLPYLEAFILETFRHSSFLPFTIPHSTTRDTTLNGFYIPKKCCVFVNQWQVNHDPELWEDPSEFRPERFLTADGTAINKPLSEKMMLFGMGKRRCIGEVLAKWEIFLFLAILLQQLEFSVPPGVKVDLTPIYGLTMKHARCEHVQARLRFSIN

Homo sapiens [1] = species: Homo sapiens; test: Selectivity index, ratio of IC50 for human CYP1A1 to IC50 for human CYP1B1
In short: as §1, with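 “assay. 7-Ethoxyresorufin fixed at 150 nM.” for “assay.”, “1A2. Resorufin fluorescence read at ex 545 / em 590 nm.” for “1A2.”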

Homo sapiens [2] = species: Homo sapiens; test: Selectivity index, ratio of IC50 for human CYP1A2 to IC50 for human CYP1B1
In short: as §1, with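 “assay. 7-Ethoxyresorufin fixed at 150 nM.” for “assay.”, “1A2. Resorufin fluorescence read at ex 545 / em 590 nm.” for “1A2.”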

With `COc1ccc(OC)c2c1c(OC)cc1c(=O)c(OCCOC(=O)[C@@H](N)C(C)C)c(-c3cccc(F)c3)oc12` the pIC50 (Cytochrome P450 1B1) was 6.94, the pIC50 (Cytochrome P450 1A1) was 6.72 and the pIC50 (Cytochrome P450 1A2) was 7.17. It also gave a Ratio IC50 (Homo sapiens [1]) of 1.7 and a Ratio IC50 (Homo sapiens [2]) of 0.6.
Work on `COc1ccc(-c2cc(=O)c3cc(OC)c4c(OC)ccc(OC)c4c3o2)cc1OC` yielded a pIC50 (Cytochrome P450 1B1) of 8.60, a pIC50 (Cytochrome P450 1A1) of 7.94 and a pIC50 (Cytochrome P450 1A2) of 7.71. It also gave a Ratio IC50 (Homo sapiens [1]) of 4.6 and a Ratio IC50 (Homo sapiens [2]) of 7.7.
`COc1cc(-c2cc(=O)c3cc(OC)c4c(OC)ccc(OC)c4c3o2)cc(OC)c1OC` was tested, and the pIC50 (Cytochrome P450 1B1) was 8.01, the pIC50 (Cytochrome P450 1A1) was 7.65 and the pIC50 (Cytochrome P450 1A2) was 7.63. The Ratio IC50 (Homo sapiens [1]) was 2.3 and the Ratio IC50 (Homo sapiens [2]) was 2.4.
`COc1ccc(OC)c2c1c(OC)cc1c(=O)c(O)c(-c3cccc(Cl)c3)oc12` was tested, and the pIC50 (Cytochrome P450 1B1) was 8.46, the pIC50 (Cytochrome P450 1A1) was 7.34 and the pIC50 (Cytochrome P450 1A2) was 7.37. For the same compound, the Ratio IC50 (Homo sapiens [1]) was 13 and the Ratio IC50 (Homo sapiens [2]) was 12.
`COc1ccc(OC)c2c1c(OC)cc1c(=O)c(OCCCCOC(=O)CN)c(-c3cccc(F)c3)oc12` showed a pIC50 (Cytochrome P450 1B1) of 7.43, a pIC50 (Cytochrome P450 1A1) of 7.15 and a pIC50 (Cytochrome P450 1A2) of 6.92. The Ratio IC50 (Homo sapiens [1]) was 1.9 and the Ratio IC50 (Homo sapiens [2]) was 3.3.
`COc1ccc(OC)c2c1c(OC)cc1c(=O)cc(-c3ccccc3F)oc12` showed a pIC50 (Cytochrome P450 1B1) of 9.70, a pIC50 (Cytochrome P450 1A1) of 8.23 and a pIC50 (Cytochrome P450 1A2) of 7.66. For the same compound, the Ratio IC50 (Homo sapiens [1]) was 29.5 and the Ratio IC50 (Homo sapiens [2]) was 111.
For `COc1ccc(OC)c2c1c(OC)cc1c(=O)c(O)c(-c3ccccc3F)oc12`, the pIC50 (Cytochrome P450 1B1) was 8.92, the pIC50 (Cytochrome P450 1A1) was 7.56 and the pIC50 (Cytochrome P450 1A2) was 7.53. The Ratio IC50 (Homo sapiens [1]) was 23 and the Ratio IC50 (Homo sapiens [2]) was 25.
`COc1ccc(OC)c2c1c(OC)cc1c(=O)c(O)c(-c3ccccc3)oc12` showed a pIC50 (Cytochrome P450 1B1) of 8.64, a pIC50 (Cytochrome P450 1A1) of 7.50 and a pIC50 (Cytochrome P450 1A2) of 7.46. The Ratio IC50 (Homo sapiens [1]) was 14 and the Ratio IC50 (Homo sapiens [2]) was 15.
`COc1ccc(OC)c2c1c(OC)cc1c(=O)c(O)c(-c3ccc(F)cc3)oc12` was tested, and the pIC50 (Cytochrome P450 1B1) was 9.10, the pIC50 (Cytochrome P450 1A1) was 7.93 and the pIC50 (Cytochrome P450 1A2) was 7.24. It also gave a Ratio IC50 (Homo sapiens [1]) of 15 and a Ratio IC50 (Homo sapiens [2]) of 72.
`COc1ccc(OC)c2c1c(OC)cc1c(=O)cc(-c3ccccc3Cl)oc12` was tested, and the pIC50 (Cytochrome P450 1B1) was 8.96, the pIC50 (Cytochrome P450 1A1) was 7.72 and the pIC50 (Cytochrome P450 1A2) was 7.24. The Ratio IC50 (Homo sapiens [1]) was 17.5 and the Ratio IC50 (Homo sapiens [2]) was 53.
With `COc1ccc(OC)c2c1c(OC)cc1c(=O)c(O)c(-c3ccc(Cl)cc3)oc12` the pIC50 (Cytochrome P450 1B1) was 8.30, the pIC50 (Cytochrome P450 1A1) was 7.57 and the pIC50 (Cytochrome P450 1A2) was 7.08. It also gave a Ratio IC50 (Homo sapiens [1]) of 5.4 and a Ratio IC50 (Homo sapiens [2]) of 17.
Compound `COc1ccc(OC)c2c1c(OC)cc1c(=O)c(OCCCCCCCCOC(=O)CN)c(-c3cccc(F)c3)oc12` has a pIC50 (Cytochrome P450 1B1) of 7.91, a pIC50 (Cytochrome P450 1A1) of 7.70 and a pIC50 (Cytochrome P450 1A2) of 6.89. It also gave a Ratio IC50 (Homo sapiens [1]) of 1.6 and a Ratio IC50 (Homo sapiens [2]) of 10.
For `COc1ccc(OC)c2c1c(OC)cc1c(=O)cc(-c3ccc(OCc4ccccc4)cc3)oc12`, the pIC50 (Cytochrome P450 1B1) was 6.11, the pIC50 (Cytochrome P450 1A1) was 7.17 and the pIC50 (Cytochrome P450 1A2) was 7.37. The Ratio IC50 (Homo sapiens [1]) was 0.09 and the Ratio IC50 (Homo sapiens [2]) was 0.06.
Compound `COc1ccc(OC)c2c1c(OC)cc1c(=O)cc(-c3ccccc3O)oc12` has a pIC50 (Cytochrome P450 1B1) of 7.20, a pIC50 (Cytochrome P450 1A1) of 7.92 and a pIC50 (Cytochrome P450 1A2) of 7.30. The Ratio IC50 (Homo sapiens [1]) was 0.19 and the Ratio IC50 (Homo sapiens [2]) was 0.8.
With `COc1ccc(OC)c2c1c(OC)cc1c(=O)cc(-c3ccc(O)cc3)oc12` the pIC50 (Cytochrome P450 1B1) was 6.19, the pIC50 (Cytochrome P450 1A1) was 6.94 and the pIC50 (Cytochrome P450 1A2) was 7.23. The Ratio IC50 (Homo sapiens [1]) was 0.18 and the Ratio IC50 (Homo sapiens [2]) was 0.09.
In the case of `COc1ccc(OC)c2c1c(OC)cc1c(=O)c(OCCOC(=O)[C@H](C)N)c(-c3cccc(F)c3)oc12`, the pIC50 (Cytochrome P450 1B1) was 7.01, the pIC50 (Cytochrome P450 1A1) was 7.40 and the pIC50 (Cytochrome P450 1A2) was 7.07. For the same compound, the Ratio IC50 (Homo sapiens [1]) was 0.4 and the Ratio IC50 (Homo sapiens [2]) was 0.87.
Work on `COc1ccc(OC)c2c1c(OC)cc1c(=O)c(O)c(-c3cccc(F)c3)oc12` yielded a pIC50 (Cytochrome P450 1B1) of 9.52, a pIC50 (Cytochrome P450 1A1) of 7.17 and a pIC50 (Cytochrome P450 1A2) of 7.58. It also gave a Ratio IC50 (Homo sapiens [1]) of 223 and a Ratio IC50 (Homo sapiens [2]) of 88.
`COc1ccc(OC)c2c1c(OC)cc1c(=O)cc(-c3ccc(OCc4ccccc4)c(OCc4ccccc4)c3)oc12` was tested, and the pIC50 (Cytochrome P450 1B1) was less than 4.00, the pIC50 (Cytochrome P450 1A1) was 6.27 and the pIC50 (Cytochrome P450 1A2) was 7.01.
In the case of `COc1ccc(OC)c2c1c(OC)cc1c(=O)cc(-c3cccc(F)c3)oc12`, the pIC50 (Cytochrome P450 1A1) was 7.94, the pIC50 (Cytochrome P450 1A2) was 7.44 and the Ratio IC50 (Homo sapiens [1]) was 267. For the same compound, the Ratio IC50 (Homo sapiens [2]) was 853.
